From ChEMBL document CHEMBL1140079, “Discovery of orally bioavailable cathepsin S inhibitors for the reversal of neuropathic pain” (J Med Chem, 2008)

How the values were obtained:
Cathepsin S [1] = molecular target: Cathepsin S (Homo sapiens, UniProt P25774); experiment: Inhibition of human recombinant cathepsin S by fluorescence assay
Summary of the method: (§1)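 Recombinant human enzymes in a fluorescence assay; substrate Z-Phe-Arg-MCA for cathepsins K and L, Z-Leu-Leu-Arg-MCA for cathepsin S. Means of two experiments, each run in duplicate; individual points within a 2-fold range of each other.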

Cathepsin K [2] = molecular target: T1, Cathepsin K (Homo sapiens, UniProt P43235); experiment: Inhibition of human recombinant cathepsin K by fluorescence assay; summary of the method: as §1
T1 sequence (P43235 whole entry): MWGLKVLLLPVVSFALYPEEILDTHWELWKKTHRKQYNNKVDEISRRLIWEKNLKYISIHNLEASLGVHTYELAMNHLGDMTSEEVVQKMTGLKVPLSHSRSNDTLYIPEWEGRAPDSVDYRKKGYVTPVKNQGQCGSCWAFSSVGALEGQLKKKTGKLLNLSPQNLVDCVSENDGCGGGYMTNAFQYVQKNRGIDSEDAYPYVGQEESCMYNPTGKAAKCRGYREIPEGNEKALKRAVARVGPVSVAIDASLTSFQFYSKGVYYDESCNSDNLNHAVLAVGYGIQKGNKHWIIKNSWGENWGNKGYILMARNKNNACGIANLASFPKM

Procathepsin L [3] = molecular target: Procathepsin L (Homo sapiens, UniProt P07711); experiment: Inhibition of human recombinant cathepsin L by fluorescence assay; summary of the method: as §1
Chain of Procathepsin L (Homo sapiens, UniProt P07711) (P07711 whole entry): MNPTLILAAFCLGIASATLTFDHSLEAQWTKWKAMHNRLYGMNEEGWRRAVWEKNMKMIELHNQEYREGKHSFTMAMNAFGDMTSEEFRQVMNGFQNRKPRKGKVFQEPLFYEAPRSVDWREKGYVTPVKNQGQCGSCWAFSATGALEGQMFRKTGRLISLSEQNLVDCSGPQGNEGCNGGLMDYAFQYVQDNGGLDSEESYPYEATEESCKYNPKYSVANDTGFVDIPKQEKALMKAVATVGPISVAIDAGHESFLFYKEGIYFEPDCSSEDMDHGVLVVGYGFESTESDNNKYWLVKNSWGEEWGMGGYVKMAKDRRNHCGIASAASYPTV

Cathepsin S [4] = molecular target: Cathepsin S (Mus musculus, UniProt O70370); experiment: Inhibition of mouse cathepsin S by fluorescence assay
Chain of Cathepsin S (Mus musculus, UniProt O70370) (O70370 whole entry): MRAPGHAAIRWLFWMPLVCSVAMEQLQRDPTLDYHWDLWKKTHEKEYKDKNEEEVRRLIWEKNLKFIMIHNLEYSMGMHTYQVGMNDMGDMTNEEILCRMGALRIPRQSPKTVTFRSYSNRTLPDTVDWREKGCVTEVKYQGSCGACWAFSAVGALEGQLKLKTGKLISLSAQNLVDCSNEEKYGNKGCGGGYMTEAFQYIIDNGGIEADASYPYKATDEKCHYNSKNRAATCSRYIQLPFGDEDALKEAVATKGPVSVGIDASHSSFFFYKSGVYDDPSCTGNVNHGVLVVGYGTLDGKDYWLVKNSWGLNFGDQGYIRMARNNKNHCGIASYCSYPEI
Summary of the method: (§2)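 Recombinant rat cathepsins K, L, S (137Gly and 137Cys forms) and mouse cathepsin S in a fluorescence assay. Substrates: Z-Phe-Arg-MCA for K and L, Z-Leu-Leu-Arg-MCA for S. IC50 reported as means ± SD of three experiments.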

[5] = Terminal elimination half life in Sprague-Dawley rat at 1 mg/kg, iv by LC/MS analysis; format: ADME, organism-based; parameters: dose 1 mg/kg, route intravenous; conditions: in vivo
Summary of the method: (§3)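 Male Sprague-Dawley rats dosed orally at 3 mg/kg as a suspension and intravenously at 1 mg/kg as a bolus. Plasma levels quantified by LC/MS. Oral AUC and Cmax dose-normalized to 1 mg/kg. Means ± SD of three individual experiments.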

Procathepsin L [6] = molecular target: T2, Procathepsin L (Rattus norvegicus, UniProt P07154); experiment: Inhibition of rat cathepsin L by fluorescence assay; summary of the method: as §2
T2 sequence (P07154 whole entry): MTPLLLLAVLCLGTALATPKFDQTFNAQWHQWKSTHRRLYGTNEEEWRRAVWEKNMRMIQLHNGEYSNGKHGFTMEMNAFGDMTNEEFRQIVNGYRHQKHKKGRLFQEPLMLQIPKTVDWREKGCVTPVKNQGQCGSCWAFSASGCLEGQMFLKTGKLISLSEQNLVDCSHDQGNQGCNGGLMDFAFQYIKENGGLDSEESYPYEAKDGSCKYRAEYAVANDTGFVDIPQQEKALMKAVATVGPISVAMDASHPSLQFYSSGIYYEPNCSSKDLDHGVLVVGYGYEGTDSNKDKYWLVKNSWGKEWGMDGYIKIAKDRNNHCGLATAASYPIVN

Rattus norvegicus [7] = species: Rattus norvegicus; experiment: Selectivity for rat cathepsin S glycine 137 mutant over rat cathepsin L
Summary of the method: (§4)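 Recombinant rat cathepsins in a fluorescence assay with MCA substrates: Z-Leu-Leu-Arg-MCA for cathepsin S (137Gly form), Z-Phe-Arg-MCA for K and L, and Z-Arg-Arg-MCA for B. IC50 values were taken as means ± SD of three experiments, and selectivity was compared from the IC50 values against the S enzyme and each other cathepsin.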

Rattus norvegicus [8] = species: Rattus norvegicus; experiment: Selectivity for rat cathepsin S glycine 137 mutant over rat cathepsin B; summary of the method: as §4
[9] = Cmax in Sprague-Dawley rat at 3 mg/kg, po by LC/MS analysis; format: ADME, organism-based; parameters: dose 3 mg/kg, route oral; conditions: in vivo; summary of the method: as §3
[10] = Bioavailability in Sprague-Dawley rat at 1 mg/kg, iv and 3 mg/kg, po by LC/MS analysis; format: ADME, organism-based; conditions: in vivo; summary of the method: as §3
Cathepsin K [11] = molecular target: T3, Cathepsin K (Rattus norvegicus, UniProt O35186); experiment: Inhibition of rat cathepsin K by fluorescence assay; summary of the method: as §2
T3 sequence (O35186 whole entry): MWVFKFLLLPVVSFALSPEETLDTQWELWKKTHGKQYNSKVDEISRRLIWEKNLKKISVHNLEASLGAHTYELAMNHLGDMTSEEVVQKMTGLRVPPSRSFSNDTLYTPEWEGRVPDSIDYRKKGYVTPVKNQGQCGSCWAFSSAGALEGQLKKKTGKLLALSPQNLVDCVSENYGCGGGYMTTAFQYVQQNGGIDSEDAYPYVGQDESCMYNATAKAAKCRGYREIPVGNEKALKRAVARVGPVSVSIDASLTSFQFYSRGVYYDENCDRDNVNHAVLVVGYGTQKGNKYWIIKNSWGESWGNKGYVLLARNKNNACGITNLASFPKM

[12] = Inhibition of rat cathepsin S glycine 137 mutant by fluorescence assay; summary of the method: as §2
Rattus norvegicus [13] = species: Rattus norvegicus; experiment: Selectivity for rat cathepsin S glycine 137 mutant over rat cathepsin K; summary of the method: as §4
[14] = Volume of distribution in Sprague-Dawley rat at 1 mg/kg, iv and 3 mg/kg, po by LC/MS analysis; format: ADME, organism-based; conditions: in vivo; summary of the method: as §3
[15] = Plasma clearance in Sprague-Dawley rat at 1 mg/kg, iv and 3 mg/kg, po by LC/MS analysis; format: ADME, organism-based; summary of the method: as §3
[16] = Inhibition of rat cathepsin S cysteine 137 mutant by fluorescence assay; summary of the method: as §2

Chain of Cathepsin S (Homo sapiens, UniProt P25774) (P25774 whole entry): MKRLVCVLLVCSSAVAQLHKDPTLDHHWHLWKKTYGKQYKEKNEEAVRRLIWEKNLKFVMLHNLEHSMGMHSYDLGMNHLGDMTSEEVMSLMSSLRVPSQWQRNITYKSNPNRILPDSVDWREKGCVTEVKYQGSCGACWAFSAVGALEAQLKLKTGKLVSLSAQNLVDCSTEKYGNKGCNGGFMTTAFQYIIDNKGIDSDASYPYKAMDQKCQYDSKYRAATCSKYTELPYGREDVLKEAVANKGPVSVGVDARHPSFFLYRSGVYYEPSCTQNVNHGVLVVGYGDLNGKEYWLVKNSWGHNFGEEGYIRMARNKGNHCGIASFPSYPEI

IC50 (Cathepsin S [1]) [nM]	IC50 (Cathepsin K [2]) [nM]	IC50 (Procathepsin L [3]) [nM]	IC50 (Cathepsin S [4]) [nM]	half-life [5] [h]	IC50 (Procathepsin L [6]) [nM]	Activity (Rattus norvegicus [7])	Activity (Rattus norvegicus [8])	Cmax [9] [nM]	bioavailability [10] [%]	IC50 (Cathepsin K [11]) [nM]	IC50 [12] [nM]	Activity (Rattus norvegicus [13])	Vd [14] [L/kg]	clearance [15] [mL/min/kg]	IC50 [16] [nM]	Structure (SMILES)
50	> 2000	> 2000	–	–	–	–	–	–	–	–	–	–	–	–	–	CC(=O)N1CCN(c2ccc(OCc3cc4cnc(C#N)nc4n3CCC3CCCCCC3)cc2)CC1
–	1650	5200	10	1.1	> 10000	> 100	> 100	61	53	> 10000	10	> 100	5.6	65	> 10000	CC(=O)N1CCN(c2ccc(OCc3cc4cnc(C#N)nc4n3CCC3CCCCC3)cc2)CC1
11	290	> 1000	–	–	–	–	–	–	–	–	–	–	–	–	–	CC(=O)N1CCCN(c2ccc(OCc3cc4cnc(C#N)nc4n3CCC3CCCCC3)cc2)CC1
5	79	2300	–	–	–	–	–	–	–	–	–	–	–	–	–	CC(=O)N1CCN(c2ccc(OCc3cc4cnc(C#N)nc4n3CCC3CCCC3)cc2)CC1
